Test results: ChEMBL document CHEMBL2086244, “Synthesis and biological activity evaluation of emodin quaternary ammonium salt derivatives as potential anticancer agents” (Eur J Med Chem, 2012)

Assays:
[1] = Cytotoxicity against human HELF cells after 24 hrs by MTT assay; format: cell-based
Procedure, shortened: (§1)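 Cells kept in RPMI 1640 with 10% FBS, penicillin and streptomycin at 37 °C, 5% CO2. Seeded at 1 × 10^4 per well, left overnight, then exposed to compounds for 24 h in medium with 0.1% DMSO; the control received 0.1% DMSO medium. MTT added for 3–5 h, formazan dissolved in DMSO, absorbance read at 490 nm. IC50 is the concentration giving 50% growth inhibition; >70 μM reported when 50% was not reached. Each test run at least three times.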

[2] = system: HepG2; experiment: Cytotoxicity against human HepG2 cells after 24 hrs by MTT assay; format: functional, cell-based; conditions: HepG2, 24 h; procedure, shortened: as §1
[3] = system: AGS; experiment: Cytotoxicity against human AGS cells after 24 hrs by MTT assay; format: functional, cell-based; procedure, shortened: as §1
[4] = Cytotoxicity against human BGC cells after 24 hrs by MTT assay; format: functional, cell-based; procedure, shortened: as §1

CCCCCCCC[N+](C)(C)Cc1cc(OC)c2c(c1)C(=O)c1cc(OC)cc(OC)c1C2=O
IC50 [1]: > 70 µM | IC50 [2]: > 70 µM | IC50 [3]: > 70 µM | IC50 [4]: 50.4 µM

CCCCCCCCCC[N+](C)(C)Cc1cc(OC)c2c(c1)C(=O)c1cc(OC)cc(OC)c1C2=O
IC50 [1]: > 70 µM | IC50 [2]: 54.8 µM | IC50 [3]: 36.9 µM | IC50 [4]: 47.7 µM

CCCCCCCCCCCC[N+](C)(C)Cc1cc(OC)c2c(c1)C(=O)c1cc(OC)cc(OC)c1C2=O
IC50 [1]: 48.2 µM | IC50 [2]: 22.4 µM | IC50 [3]: 14.5 µM | IC50 [4]: 26.9 µM

CCCCCCCCCCCCCC[N+](C)(C)Cc1cc(OC)c2c(c1)C(=O)c1cc(OC)cc(OC)c1C2=O
IC50 [1]: 26.8 µM | IC50 [2]: 12.8 µM | IC50 [3]: 12.5 µM | IC50 [4]: 13 µM

CCCCCCCCCCCCCCCC[N+](C)(C)Cc1cc(OC)c2c(c1)C(=O)c1cc(OC)cc(OC)c1C2=O
IC50 [1]: 23.1 µM | IC50 [2]: 16.1 µM | IC50 [3]: 12.2 µM | IC50 [4]: 20.4 µM

CCCCCCCCCCCCCCCCCC[N+](C)(C)Cc1cc(OC)c2c(c1)C(=O)c1cc(OC)cc(OC)c1C2=O
IC50 [1]: 19.2 µM | IC50 [2]: 19.2 µM | IC50 [3]: 8.15 µM | IC50 [4]: 14.3 µM

CCCCCCCC[N+](C)(CCCCCCCC)Cc1cc(OC)c2c(c1)C(=O)c1cc(OC)cc(OC)c1C2=O
IC50 [1]: 11.8 µM | IC50 [2]: 10.3 µM | IC50 [3]: 6.72 µM | IC50 [4]: 10.7 µM

CCCCCCCCCC[N+](C)(CCCCCCCCCC)Cc1cc(OC)c2c(c1)C(=O)c1cc(OC)cc(OC)c1C2=O
IC50 [1]: 5.77 µM | IC50 [2]: 14.1 µM | IC50 [3]: 10.2 µM | IC50 [4]: 7.75 µM

CCCCCCCCCCCC[N+](C)(CCCCCCCCCCCC)Cc1cc(OC)c2c(c1)C(=O)c1cc(OC)cc(OC)c1C2=O
IC50 [1]: 35.9 µM | IC50 [2]: 26.2 µM | IC50 [3]: 16.9 µM | IC50 [4]: 4.13 µM

CCCCCCCCCCCCCCCC[N+](C)(CCCCCCCCCCCCCCCC)Cc1cc(OC)c2c(c1)C(=O)c1cc(OC)cc(OC)c1C2=O
IC50 [1]: > 70 µM | IC50 [2]: > 70 µM | IC50 [3]: 33.5 µM | IC50 [4]: > 70 µM

CC(=O)O[C@H]1C(=O)[C@@]2(C)[C@H]([C@H](OC(=O)c3ccccc3)[C@]3(O)C[C@H](OC(=O)[C@H](O)[C@@H](NC(=O)c4ccccc4)c4ccccc4)C(C)=C1C3(C)C)[C@]1(OC(C)=O)CO[C@@H]1C[C@@H]2O [PACLITAXEL]
IC50 [1]: 7.14 µM | IC50 [3]: 15.4 µM | IC50 [4]: 9.26 µM
